According to ChEMBL document CHEMBL1148636, “Novel analogues of degarelix incorporating hydroxy-, methoxy-, and pegylated-urea moieties at positions 3, 5, 6 and the N-terminus. Part III” (J Med Chem, 2006):
pIC50: −log10 of the molar value. ≈ marks a conversion by molar mass, not a printed value. Numbered stars: 1 amine (or outer) side, 2 acyl side, 3 side chain; on linkers, the order of the positions; unused ones are H or OH. Square brackets hold non-standard residues; d marks the D form. Side chains are listed from the residue outwards. Peptide text beside a SMILES is read from it. * marks the point of attachment. dPhe(4-NHCONH2) = NC(=O)Nc1ccc(C[C@@H](N)C(=O)O)cc1; Dihydroorotyl(S) = O=C1C[C@@H](C(=O)*)NC(=O)N1; dPhe(4-NH2) = Nc1ccc(C[C@@H](N)C(=O)O)cc1; dPhe(4-Cl) = N[C@H](Cc1ccc(Cl)cc1)C(=O)O; Phe(4-NH2) = Nc1ccc(C[C@H](N)C(=O)O)cc1; d2Nal = N[C@H](Cc1ccc2ccccc2c1)C(=O)O; Lys(iPr) = CC(C)NCCCC[C@H](N)C(=O)O; NHCH2CH2OCH2CH2OEt = CCOCCOCCN*; d3Pal = N[C@H](Cc1cccnc1)C(=O)O; Methoxycarbamoyl = CONC(=O)*; PEG3 = NCCOCCOCCOCCC(=O)O; CO = O=C([*:1])[*:2]; Butyryl = CCCC(=O)*

Target: T1, Gonadotropin-releasing hormone receptor (Homo sapiens, UniProt P30968)
T1 sequence (P30968 whole entry): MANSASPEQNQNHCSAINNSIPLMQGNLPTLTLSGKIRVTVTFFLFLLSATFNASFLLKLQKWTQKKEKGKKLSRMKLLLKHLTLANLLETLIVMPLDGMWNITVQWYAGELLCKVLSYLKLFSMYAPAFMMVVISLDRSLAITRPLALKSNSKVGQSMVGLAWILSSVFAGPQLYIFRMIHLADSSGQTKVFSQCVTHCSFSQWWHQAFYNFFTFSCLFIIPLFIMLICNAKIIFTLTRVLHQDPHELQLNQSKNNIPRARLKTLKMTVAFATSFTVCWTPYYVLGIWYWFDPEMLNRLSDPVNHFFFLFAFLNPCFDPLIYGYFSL
Assay: Antagonist activity at human GnRH receptor expressed in HEK293 cells as inhibition of GnRH-induced LH secretion by reporter gene assay
Format: functional, cell-based
Summary of the method: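 HEK293 cells stably expressing cloned human GnRH receptor plus luciferase reporter under LH alpha subunit promoter; plated 5 × 10^4 cells/well, overnight 37 °C. Compounds in 1% DMSO, 11 half-log concentrations in duplicate, 10 min preincubation, then GnRH 1 nM final, ≥5 h at 37 °C; luminescence read. Percent of control fitted to IC50; geometric mean of ≥2 independent experiments.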

SMILES | pIC50
CCCCCCCC(=O)N[C@H](Cc1ccc2ccccc2c1)C(=O)N[C@H](Cc1ccc(Cl)cc1)C(=O)N[C@H](Cc1cccnc1)C(=O)N[C@@H](CO)C(=O)N[C@@H](Cc1ccc(NC(=O)[C@@H]2CC(=O)NC(=O)N2)cc1)C(=O)N[C@H](Cc1ccc(NC(=O)NOC)cc1)C(=O)N[C@@H](CC(C)C)C(=O)N[C@@H](CCCCNC(C)C)C(=O)N1CCC[C@H]1C(=O)N[C@H](C)C(N)=O | 8.02
CCOCCOCCNC(=O)Nc1ccc(C[C@H](NC(=O)[C@H](CO)NC(=O)[C@@H](Cc2cccnc2)NC(=O)[C@@H](Cc2ccc(Cl)cc2)NC(=O)[C@@H](Cc2ccc3ccccc3c2)NC(C)=O)C(=O)N[C@H](Cc2ccc(NC(=O)NCCOCCOCC)cc2)C(=O)N[C@@H](CC(C)C)C(=O)N[C@@H](CCCCNC(C)C)C(=O)N2CCC[C@H]2C(=O)N[C@H](C)C(N)=O)cc1 | 8.69
CCOCCOCCNC(=O)Nc1ccc(C[C@H](NC(=O)[C@H](CO)NC(=O)[C@@H](Cc2cccnc2)NC(=O)[C@@H](Cc2ccc(Cl)cc2)NC(=O)[C@@H](Cc2ccc3ccccc3c2)NC(=O)NCCOCCOCC)C(=O)N[C@H](Cc2ccc(NC(=O)NCCOCCOCC)cc2)C(=O)N[C@@H](CC(C)C)C(=O)N[C@@H](CCCCNC(C)C)C(=O)N2CCC[C@H]2C(=O)N[C@H](C)C(N)=O)cc1 | 8.59
CONC(=O)NCC[C@@H](NC(=O)[C@@H](Cc1ccc(Cl)cc1)NC(=O)[C@@H](Cc1ccc2ccccc2c1)NC(C)=O)C(=O)N[C@@H](CO)C(=O)N[C@@H](Cc1ccc(NC(=O)[C@@H]2CC(=O)NC(=O)N2)cc1)C(=O)N[C@H](Cc1ccc(NC(N)=O)cc1)C(=O)N[C@@H](CC(C)C)C(=O)N[C@@H](CCCCNC(C)C)C(=O)N1CCC[C@H]1C(=O)N[C@H](C)C(N)=O | 8.77
CCCC(=O)N[C@H](Cc1ccc2ccccc2c1)C(=O)N[C@H](Cc1ccc(Cl)cc1)C(=O)N[C@H](Cc1cccnc1)C(=O)N[C@@H](CO)C(=O)N[C@@H](Cc1ccc(NC(=O)NOC)cc1)C(=O)N[C@H](Cc1ccc(NC(N)=O)cc1)C(=O)N[C@@H](CC(C)C)C(=O)N[C@@H](CCCCNC(C)C)C(=O)N1CCC[C@H]1C(=O)N[C@H](C)C(N)=O | 8.84
CC(=O)N[C@H](Cc1ccc2ccccc2c1)C(=O)N[C@H](Cc1ccc(Cl)cc1)C(=O)N[C@H](CNC(=O)NO)C(=O)N[C@@H](CO)C(=O)N[C@@H](Cc1ccc(NC(=O)[C@@H]2CC(=O)NC(=O)N2)cc1)C(=O)N[C@H](Cc1ccc(NC(N)=O)cc1)C(=O)N[C@@H](CC(C)C)C(=O)N[C@@H](CCCCNC(C)C)C(=O)N1CCC[C@H]1C(=O)N[C@H](C)C(N)=O | 8.46
CCCC(=O)N[C@H](Cc1ccc2ccccc2c1)C(=O)N[C@H](Cc1ccc(Cl)cc1)C(=O)N[C@H](Cc1cccnc1)C(=O)N[C@@H](CO)C(=O)N[C@@H](Cc1ccc(NC(=O)NOC)cc1)C(=O)N[C@H](Cc1ccc(NC(=O)NOC)cc1)C(=O)N[C@@H](CC(C)C)C(=O)N[C@@H](CCCCNC(C)C)C(=O)N1CCC[C@H]1C(=O)N[C@H](C)C(N)=O (Butyryl-[d2Nal][dPhe(4-Cl)][d3Pal]S[Phe(4-NH2)](Methoxycarbamoyl)[dPhe(4-NH2)](Methoxycarbamoyl)L[Lys(iPr)]P[dA]-NH2) | 8.86
CCCCCCCC(=O)N[C@H](Cc1ccc2ccccc2c1)C(=O)N[C@H](Cc1ccc(Cl)cc1)C(=O)N[C@H](Cc1cccnc1)C(=O)N[C@@H](CO)C(=O)N[C@@H](Cc1ccc(NC(=O)NOC)cc1)C(=O)N[C@H](Cc1ccc(NC(=O)NOC)cc1)C(=O)N[C@@H](CC(C)C)C(=O)N[C@@H](CCCCNC(C)C)C(=O)N1CCC[C@H]1C(=O)N[C@H](C)C(N)=O | 8.30
CONC(=O)Nc1ccc(C[C@H](NC(=O)[C@H](CO)NC(=O)[C@@H](CCC(N)=O)NC(=O)[C@@H](Cc2ccc(Cl)cc2)NC(=O)[C@@H](Cc2ccc3ccccc3c2)NC(C)=O)C(=O)N[C@H](Cc2ccc(NC(=O)NOC)cc2)C(=O)N[C@@H](CC(C)C)C(=O)N[C@@H](CCCCNC(C)C)C(=O)N2CCC[C@H]2C(=O)N[C@H](C)C(N)=O)cc1 | 8.53
CCCCCCCC(=O)N[C@H](Cc1ccc2ccccc2c1)C(=O)N[C@H](Cc1ccc(Cl)cc1)C(=O)N[C@H](Cc1cccnc1)C(=O)N[C@@H](CO)C(=O)N[C@@H](Cc1ccc(NC(=O)NOC)cc1)C(=O)N[C@H](Cc1ccc(NC(N)=O)cc1)C(=O)N[C@@H](CC(C)C)C(=O)N[C@@H](CCCCNC(C)C)C(=O)N1CCC[C@H]1C(=O)N[C@H](C)C(N)=O | 8.38
CC(=O)N[C@H](Cc1ccc2ccccc2c1)C(=O)N[C@H](Cc1ccc(Cl)cc1)C(=O)N[C@H](CCNC(=O)NO)C(=O)N[C@@H](CO)C(=O)N[C@@H](Cc1ccc(NC(=O)[C@@H]2CC(=O)NC(=O)N2)cc1)C(=O)N[C@H](Cc1ccc(NC(N)=O)cc1)C(=O)N[C@@H](CC(C)C)C(=O)N[C@@H](CCCCNC(C)C)C(=O)N1CCC[C@H]1C(=O)N[C@H](C)C(N)=O | 8.57
CCOCCOCCNC(=O)Nc1ccc(C[C@@H](NC(=O)[C@H](Cc2ccc(NC(=O)[C@@H]3CC(=O)NC(=O)N3)cc2)NC(=O)[C@H](CO)NC(=O)[C@@H](Cc2cccnc2)NC(=O)[C@@H](Cc2ccc(Cl)cc2)NC(=O)[C@@H](Cc2ccc3ccccc3c2)NC(C)=O)C(=O)N[C@@H](CC(C)C)C(=O)N[C@@H](CCCCNC(C)C)C(=O)N2CCC[C@H]2C(=O)N[C@H](C)C(N)=O)cc1 (Ac-[d2Nal][dPhe(4-Cl)][d3Pal]S[Phe(4-NH2)](Dihydroorotyl(S))[dPhe(4-NH2)]([CO-NHCH2CH2OCH2CH2OEt])L[Lys(iPr)]P[dA]-NH2) | 9.06
CONC(=O)NCCOCCOCCOCCOCCOCCOCCC(=O)Nc1ccc(C[C@@H](NC(=O)[C@H](Cc2ccc(NC(=O)NOC)cc2)NC(=O)[C@H](CO)NC(=O)[C@@H](Cc2cccnc2)NC(=O)[C@@H](Cc2ccc(Cl)cc2)NC(=O)[C@@H](Cc2ccc3ccccc3c2)NC(C)=O)C(=O)N[C@@H](CC(C)C)C(=O)N[C@@H](CCCCNC(C)C)C(=O)N2CCC[C@H]2C(=O)N[C@H](C)C(N)=O)cc1 | 8.78
CONC(=O)NCC[C@@H](NC(=O)[C@@H](Cc1ccc(Cl)cc1)NC(=O)[C@@H](Cc1ccc2ccccc2c1)NC(C)=O)C(=O)N[C@@H](CO)C(=O)N[C@@H](Cc1ccc(NC(=O)NOC)cc1)C(=O)N[C@H](Cc1ccc(NC(=O)NOC)cc1)C(=O)N[C@@H](CC(C)C)C(=O)N[C@@H](CCCCNC(C)C)C(=O)N1CCC[C@H]1C(=O)N[C@H](C)C(N)=O | 8.83
CONC(=O)NC[C@@H](NC(=O)[C@@H](Cc1ccc(Cl)cc1)NC(=O)[C@@H](Cc1ccc2ccccc2c1)NC(C)=O)C(=O)N[C@@H](CO)C(=O)N[C@@H](Cc1ccc(NC(=O)[C@@H]2CC(=O)NC(=O)N2)cc1)C(=O)N[C@H](Cc1ccc(NC(N)=O)cc1)C(=O)N[C@@H](CC(C)C)C(=O)N[C@@H](CCCCNC(C)C)C(=O)N1CCC[C@H]1C(=O)N[C@H](C)C(N)=O | 8.50
CONC(=O)NCCOCCOCCOCCC(=O)Nc1ccc(C[C@H](NC(=O)[C@H](CO)NC(=O)[C@@H](Cc2cccnc2)NC(=O)[C@@H](Cc2ccc(Cl)cc2)NC(=O)[C@@H](Cc2ccc3ccccc3c2)NC(C)=O)C(=O)N[C@H](Cc2ccc(NC(N)=O)cc2)C(=O)N[C@@H](CC(C)C)C(=O)N[C@@H](CCCCNC(C)C)C(=O)N2CCC[C@H]2C(=O)N[C@H](C)C(N)=O)cc1 (Ac-[d2Nal][dPhe(4-Cl)][d3Pal]S[Phe(4-NH2)]([PEG3-Methoxycarbamoyl])[dPhe(4-NHCONH2)]L[Lys(iPr)]P[dA]-NH2) | 8.97
CC(=O)N[C@H](Cc1ccc2ccccc2c1)C(=O)N[C@H](Cc1ccc(Cl)cc1)C(=O)N[C@H](Cc1cccnc1)C(=O)N[C@@H](CO)C(=O)N[C@@H](Cc1ccc(NC(=O)NO)cc1)C(=O)N[C@H](Cc1ccc(NC(N)=O)cc1)C(=O)N[C@@H](CC(C)C)C(=O)N[C@@H](CCCCNC(C)C)C(=O)N1CCC[C@H]1C(=O)N[C@H](C)C(N)=O | 9.07
CCOCCOCCNC(=O)Nc1ccc(C[C@@H](NC(=O)[C@H](Cc2ccc(NC(=O)[C@@H]3CC(=O)NC(=O)N3)cc2)NC(=O)[C@H](CO)NC(=O)[C@@H](Cc2cccnc2)NC(=O)[C@@H](Cc2ccc(Cl)cc2)NC(=O)[C@@H](Cc2ccc3ccccc3c2)NC(=O)NCCOCCOCC)C(=O)N[C@@H](CC(C)C)C(=O)N[C@@H](CCCCNC(C)C)C(=O)N2CCC[C@H]2C(=O)N[C@H](C)C(N)=O)cc1 | 8.34
CONC(=O)Nc1ccc(C[C@H](NC(=O)[C@H](CO)NC(=O)[C@@H](Cc2cccnc2)NC(=O)[C@@H](Cc2ccc(Cl)cc2)NC(=O)[C@@H](Cc2ccc3ccccc3c2)NC(C)=O)C(=O)N[C@H](Cc2ccc(NC(=O)NOC)cc2)C(=O)N[C@@H](CC(C)C)C(=O)N[C@@H](CCCNC(=O)CNC(C)C)C(=O)N2CCC[C@H]2C(=O)N[C@H](C)C(N)=O)cc1 | 8.82
CCCC(=O)N[C@H](Cc1ccc2ccccc2c1)C(=O)N[C@H](Cc1ccc(Cl)cc1)C(=O)N[C@H](Cc1cccnc1)C(=O)N[C@@H](CO)C(=O)N[C@@H](Cc1ccc(NC(=O)[C@@H]2CC(=O)NC(=O)N2)cc1)C(=O)N[C@H](Cc1ccc(NC(=O)NOC)cc1)C(=O)N[C@@H](CC(C)C)C(=O)N[C@@H](CCCCNC(C)C)C(=O)N1CCC[C@H]1C(=O)N[C@H](C)C(N)=O | 8.67
CC(=O)N[C@H](Cc1ccc2ccccc2c1)C(=O)N[C@H](Cc1ccc(Cl)cc1)C(=O)N[C@H](Cc1cccnc1)C(=O)N[C@@H](CO)C(=O)N[C@@H](Cc1ccc(NC(=O)[C@@H]2CC(=O)NC(=O)N2)cc1)C(=O)N[C@H](Cc1ccc(NC(=O)NO)cc1)C(=O)N[C@@H](CC(C)C)C(=O)N[C@@H](CCCCNC(C)C)C(=O)N1CCC[C@H]1C(=O)N[C@H](C)C(N)=O | 9.10

Tested on: Mast cell (Rattus norvegicus)
Assay: Histamine release in mast cells by ELISA

SMILES | EC50
CC(=O)N[C@H](Cc1ccc2ccccc2c1)C(=O)N[C@H](Cc1ccc(Cl)cc1)C(=O)N[C@H](Cc1cccnc1)C(=O)N[C@@H](CO)C(=O)N[C@@H](Cc1ccc(NC(=O)NO)cc1)C(=O)N[C@H](Cc1ccc(NC(N)=O)cc1)C(=O)N[C@@H](CC(C)C)C(=O)N[C@@H](CCCCNC(C)C)C(=O)N1CCC[C@H]1C(=O)N[C@H](C)C(N)=O | 118 mg/L (≈ 75.9 µM)
